This note sets out measurements from ChEMBL document CHEMBL4000256, “Light-Regulated NO Release as a Novel Strategy To Overcome Doxorubicin Multidrug Resistance” (ACS Med Chem Lett, 2017).

For series [1], the system named is H9c2. Briefly: Cytotoxicity against 7 mW/cm'2 irradiated rat H9c2 cells at 5 uM coadministered with DOX measured after 20 mins by spectrophotometric method. The note with it: h9c2, 20 min. The class given is cell-based. The method in brief:
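Cells (M14 melanoma, human fibroblasts or rat H9c2 cardiomyocytes) kept 20 min at room temperature in PBS under 400 nm light (7 mW/cm2), alone or with 5 μM compound, given alone or with equimolar 5 μM doxorubicin. Damage read as extracellular LDH release. Triplicate measurements, n = 3.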

The test system of series [2] is H9c2. As to the kind of experiment: Dark toxicity against rat H9c2 cells at 5 uM measured after 20 mins co-incubated with doxorubicin by spectrophotometric method. As to conditions: h9c2, 20 min; call rule not given here. The class given is cell-based. The method in brief: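 Cells (M14 melanoma, human fibroblasts or rat H9c2 cardiomyocytes) kept 20 min at room temperature in PBS in the dark, with 5 μM compound, given alone or with equimolar 5 μM doxorubicin. Cytotoxicity read as extracellular LDH release. Triplicate measurements, n = 3.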

In series [3] the test system is M14. Briefly: Dark toxicity in human M14 cells assessed as increase in nitrite levels at 5 uM measured after 20 mins in presence of doxorubicin by Griess reagent based spectrophotometric method. The format is cell-based. As to conditions: m14, 20 min. Summed up:
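M14 melanoma cells held 20 min at room temperature in PBS, either in the dark or under 400 nm light (7 mW/cm2), with 5 μM compound alone or alongside 5 μM doxorubicin. Nitrite in the supernatant measured by Griess assay, in triplicate, n = 3.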
A general note: The Griess reaction detects nitrite, a stable product of nitric oxide.

Series [4] concerns the target Multidrug resistance-associated protein 1 (Homo sapiens, UniProt P33527). As to the kind of experiment: Inhibition of MRP1 in 7 mW/cm'2 irradiated human M14 cells assessed as nitration of tyrosine in MRP1 at 5 uM measured after 20 mins in presence of doxorubicin by immunoblotting. The method in brief: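 M14 melanoma cells held 20 min at room temperature in PBS under 400 nm light (7 mW/cm2) with 5 μM compound, alone or with equimolar doxorubicin. Nitrated ABC transporters (Pgp, MRP1, MRP4, BCRP) detected by immunoblot.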
(A western blot detects proteins with antibodies after separation by electrophoresis.)

Series [5] is described as follows: Stability of the compound in PBS with 3% DMSO. The format is physicochemical. The note with it: buffer.
Series [6] can be described thus: Solubility of the compound in PBS with 3% DMSO. The format is physicochemical. As to conditions: buffer.
Series [7] is described as follows: Half life in DMEM medium. The class given is physicochemical.

Chain of Multidrug resistance-associated protein 1 (P33527 whole entry): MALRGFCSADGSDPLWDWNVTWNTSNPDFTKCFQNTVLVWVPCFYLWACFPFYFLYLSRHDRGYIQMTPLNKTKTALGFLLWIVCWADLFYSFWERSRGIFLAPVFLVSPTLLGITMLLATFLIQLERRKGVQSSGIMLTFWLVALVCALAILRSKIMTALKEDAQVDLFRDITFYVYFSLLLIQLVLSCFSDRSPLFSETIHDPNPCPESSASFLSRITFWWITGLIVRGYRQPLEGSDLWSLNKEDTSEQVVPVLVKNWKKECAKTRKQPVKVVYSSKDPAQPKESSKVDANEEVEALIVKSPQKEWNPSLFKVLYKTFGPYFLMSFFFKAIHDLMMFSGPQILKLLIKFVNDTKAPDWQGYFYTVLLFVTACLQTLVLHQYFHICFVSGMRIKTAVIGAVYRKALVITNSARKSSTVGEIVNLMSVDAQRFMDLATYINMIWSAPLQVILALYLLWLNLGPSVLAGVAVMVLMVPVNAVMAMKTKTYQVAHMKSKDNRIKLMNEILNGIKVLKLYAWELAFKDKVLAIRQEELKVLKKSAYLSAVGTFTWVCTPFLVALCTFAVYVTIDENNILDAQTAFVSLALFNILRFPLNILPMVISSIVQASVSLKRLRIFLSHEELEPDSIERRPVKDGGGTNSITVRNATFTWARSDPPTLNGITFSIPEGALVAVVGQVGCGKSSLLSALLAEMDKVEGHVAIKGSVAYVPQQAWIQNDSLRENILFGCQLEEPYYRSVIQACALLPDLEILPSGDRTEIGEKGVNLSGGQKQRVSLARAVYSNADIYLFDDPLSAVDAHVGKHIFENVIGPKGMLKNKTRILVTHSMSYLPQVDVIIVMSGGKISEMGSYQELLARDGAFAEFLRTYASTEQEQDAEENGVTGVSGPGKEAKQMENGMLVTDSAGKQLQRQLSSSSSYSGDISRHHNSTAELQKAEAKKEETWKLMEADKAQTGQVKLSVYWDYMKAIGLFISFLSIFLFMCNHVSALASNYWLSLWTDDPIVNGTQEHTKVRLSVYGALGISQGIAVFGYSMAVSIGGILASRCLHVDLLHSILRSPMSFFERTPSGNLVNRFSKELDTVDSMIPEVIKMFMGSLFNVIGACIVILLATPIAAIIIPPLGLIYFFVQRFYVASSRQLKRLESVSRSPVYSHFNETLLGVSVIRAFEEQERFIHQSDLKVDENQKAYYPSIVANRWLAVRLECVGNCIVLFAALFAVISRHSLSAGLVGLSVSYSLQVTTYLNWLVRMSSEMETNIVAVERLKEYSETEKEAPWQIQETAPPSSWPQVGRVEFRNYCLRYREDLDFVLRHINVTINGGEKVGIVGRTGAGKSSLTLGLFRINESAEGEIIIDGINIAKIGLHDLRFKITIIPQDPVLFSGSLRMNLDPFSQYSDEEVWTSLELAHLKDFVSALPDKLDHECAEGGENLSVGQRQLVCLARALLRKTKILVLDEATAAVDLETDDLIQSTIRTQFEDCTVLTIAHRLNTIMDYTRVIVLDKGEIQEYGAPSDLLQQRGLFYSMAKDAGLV

Regarding `NCCCNc1ccc([N+](=O)[O-])c(C(F)(F)F)c1`, the Activity entry in series [1], in series [2] and in series [3] was “Non-Toxic” each time. For the same compound, the “inhibition (INH)” value in series [4] is listed as “Active”.
Turning to `COc1cccc2c1C(=O)c1c(O)c3c(c(O)c1C2=O)C[C@@](O)(C(=O)COC(=O)c1ccc(C(=O)NCCCNc2ccc([N+](=O)[O-])c(C(F)(F)F)c2)cc1)C[C@@H]3O[C@H]1C[C@H](N)[C@H](O)[C@H](C)O1.Cl`, the Stability entry in series [5] is “Stable”. Further, in series [6], the solubility entry was “Soluble”. In series [7], the half-life (usually the time in which the quantity being followed falls by half) is greater than 24 h.
